This is an account of results in ChEMBL document CHEMBL4024711, “Design, synthesis and biological evaluation of novel nitric oxide-donating protoberberine derivatives as antitumor agents” (Eur J Med Chem, 2017).

What is called IC50 is the concentration that inhibits the measured activity by half.

Test [1] has as its system H22. Description: Antitumor activity against […] H22 cells xenografted in ICR mouse assessed as tumor weight at 30 mg/kg, iv administered once daily for 21 days measured post last dose (reference value: 4.38 +/- 0.16 g). It counts as functional. A general note: Xenograft models place foreign cells or tissue in a host animal.
Test [2] has as its system H22. Put plainly: Antitumor activity against […] H22 cells xenografted in ICR mouse assessed as tumor growth inhibition at 15 mg/kg, iv administered once daily for 21 days measured post last dose relative to control. The conditions noted are these: 504 h, read-out: TGI. In kind it is functional.
Test [3] relates to HepG2. Put plainly: Induction of apoptosis in human HepG2 cells assessed as live cells at 1 uM after 72 hrs by Annexin V-APC/7-AAD staining based flow cytometric method (reference value: 94.99%). In kind it is functional.
The test system of test [4] is HepG2. Put plainly: Induction of apoptosis in human HepG2 cells after 72 hrs by Annexin V-APC/7-AAD staining based flow cytometric method. It counts as functional, cell-based. In general terms: Flow cytometry measures light scatter and fluorescence of single cells or particles in a stream.
For test [5], the system named is HepG2. Description: Disruption of mitochondrial membrane potential in human HepG2 cells assessed as collapse of the mitochondrial membrane potential at 1 uM after 72 hrs by JC1 staining based flow cytometric method (reference value: 3.05%). In kind it is functional. The gist of the method:
(§1)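 HepG2 cells were exposed to 0, 0.5, 1 or 2 μM for 72 h, washed in PBS, and resuspended in JC-1 incubation buffer at 37 °C for 15 min. The fractions of cells with healthy or collapsed mitochondrial membrane potential were determined by flow cytometry.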

Test [6] relates to H22. Put plainly: Antitumor activity against […] H22 cells xenografted in ICR mouse assessed as tumor growth inhibition at 30 mg/kg, iv administered once daily for 21 days measured post last dose relative to control. In kind it is functional. The conditions noted are these: 504 h, read-out: TGI.
In test [7] the test system is HepG2. Put plainly: Cell cycle arrest in human HepG2 cells assessed as accumulation at S phase at 0.5 uM after 72 hrs by propidium iodide staining based flow cytometric method (reference value: 25.78%). It counts as functional. The gist of the method:
(§2)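 HepG2 cells were seeded and grown 24 h at 37 °C, 5% CO2. They were then exposed to 0, 0.5, 1 or 2 μM for 72 h, fixed in 70% ethanol at 4 °C for 12 h, and stained with RNase A plus propidium iodide for 30 min. DNA content was measured by flow cytometry to give the cell-cycle phase distribution.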

Test [8] relates to HCT-116. Description: Cytotoxicity against human HCT116 cells after 72 hrs by MTT assay. The conditions noted are these: HCT-116, 72 h. In kind it is functional, cell-based. The method in brief: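 MTT assay. Cells were plated and grown 24 h at 37 °C, 5% CO2, then exposed to compound in medium with 0.1% DMSO for 72 h. MTT (5 mg/mL in PBS) was added for 4 h and absorbance read at 490 nm. IC50 was taken from dose-response curves; at least three independent experiments.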
Background: Tetrazolium assays rely on reduction of a dye to a coloured formazan, in cell work by metabolically active cells.

Test [9] has as its system HepG2. Description: Cell cycle arrest in human HepG2 cells assessed as accumulation at G1 phase at 1 uM after 72 hrs by propidium iodide staining based flow cytometric method (reference value: 56.77%). In kind it is functional. The method in brief: as §2
Test [10] deals with HepG2. Description: Cell cycle arrest in human HepG2 cells assessed as accumulation at S phase at 1 uM after 72 hrs by propidium iodide staining based flow cytometric method (reference value: 25.78%). In kind it is functional. The method in brief: as §2
Test [11] concerns HepG2. Description: Induction of apoptosis in human HepG2 cells assessed as late apoptotic cells at 0.5 uM after 72 hrs by Annexin V-APC/7-AAD staining based flow cytometric method (reference value: 0.51%). In kind it is functional.
Test [12] deals with HepG2. Description: Disruption of mitochondrial membrane potential in human HepG2 cells assessed as collapse of the mitochondrial membrane potential at 2 uM after 72 hrs by JC1 staining based flow cytometric method (reference value: 3.05%). It counts as functional. The method in brief: as §1
The subject of test [13] is HepG2. Description: Cell cycle arrest in human HepG2 cells assessed as accumulation at G2 phase at 2 uM after 72 hrs by propidium iodide staining based flow cytometric method (reference value: 17.45%). In kind it is functional. The method in brief: as §2

For `COc1cc2c(cc1OC)-c1c(Br)c3ccc(OC)c(OCCCCCCCCO[N+](=O)[O-])c3c[n+]1CC2.[Br-]`, the Activity in [1] is 1.64 g; in test [3], 63.61%; in test [4], “Dose-dependent effect”; in test [5] it was 25.5%; in [7], 25.49%; in [9] it was 47.33%. In addition, the Activity in test [10] came to 23.1%; in test [11], 2.39%; in [12], 40.5%; in [13], 41.45%. Further, the inhibition in vivo at 15 mg/kg in test [2] came out at 45.9%. Besides, the inhibition in vivo at 30 mg/kg in test [6] is 62.5%. The molecule also registered an IC50 in test [8] of 2290 nM.
